Activity calls are given as the source filed them.
Columns and labels:
[1] = biological target: T1, Glycogen synthase kinase-3 beta (Homo sapiens, UniProt P49841); assay: Inhibition of okadaic acid-induced GSK-3beta-mediated tau hyperphosphorylation in human SH-SY5Y cells assessed as increase in cell viability pre-incubated for 1 hr before okadaic acid stimulation for 24 hrs by MTT assay; format: cell-based
Method in brief: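 SH-SY5Y cells grown in DMEM with 10% FBS, seeded at 60000 per well and used 48 h later. Compound given 1 h before 30nM okadaic acid, then 24 h incubation. Viability by MTT, 0.5mg/mL for at least 4 h, formazan dissolved in DMSO, absorbance at 595 nm. Expressed relative to control (=100); n=6 from three independent experiments.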
Target sequence in this assay (P49841 whole entry, looked up): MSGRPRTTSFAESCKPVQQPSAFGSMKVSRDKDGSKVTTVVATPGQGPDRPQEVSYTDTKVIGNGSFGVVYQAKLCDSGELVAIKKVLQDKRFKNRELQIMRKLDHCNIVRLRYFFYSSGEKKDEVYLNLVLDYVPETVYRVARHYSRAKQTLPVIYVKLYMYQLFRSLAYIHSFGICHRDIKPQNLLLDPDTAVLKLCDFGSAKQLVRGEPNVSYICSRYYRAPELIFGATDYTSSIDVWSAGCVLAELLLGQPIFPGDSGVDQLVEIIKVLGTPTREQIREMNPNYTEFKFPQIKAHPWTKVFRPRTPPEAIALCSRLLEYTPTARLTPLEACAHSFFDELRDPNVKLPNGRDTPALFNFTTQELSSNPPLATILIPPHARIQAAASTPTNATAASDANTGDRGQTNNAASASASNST

[2] = biological target: T1, Glycogen synthase kinase-3 beta; assay: Inhibition of GSK3beta (unknown origin) pre-incubated for 30 mins followed by ULight-GS (Ser641/pSer657) peptide substrate addition and measured after 1 hr by TR-FRET assay
Target sequence in this assay (P49841 whole entry): as the sequence (P49841 whole entry, looked up) above

[3] = biological target: Casein kinase I isoform epsilon (Homo sapiens) (UniProt P49674); assay: Inhibition of human recombinant CK1epsilon at 10 uM incubated for 60 mins by Kinase-Glo assay
Chain of Casein kinase I isoform epsilon (Homo sapiens) (P49674 whole entry, looked up, canonical isoform): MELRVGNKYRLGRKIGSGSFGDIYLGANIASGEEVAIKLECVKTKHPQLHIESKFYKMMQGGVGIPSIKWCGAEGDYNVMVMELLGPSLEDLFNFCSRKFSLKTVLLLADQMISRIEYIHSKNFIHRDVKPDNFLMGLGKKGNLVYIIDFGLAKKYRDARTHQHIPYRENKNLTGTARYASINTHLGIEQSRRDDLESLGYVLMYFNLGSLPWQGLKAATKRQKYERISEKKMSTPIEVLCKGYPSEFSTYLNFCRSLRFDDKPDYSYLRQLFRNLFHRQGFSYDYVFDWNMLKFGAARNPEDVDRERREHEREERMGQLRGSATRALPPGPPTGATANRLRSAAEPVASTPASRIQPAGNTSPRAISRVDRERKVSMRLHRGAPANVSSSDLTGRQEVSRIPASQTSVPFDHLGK
Method in brief: (§1)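 Human recombinant CK1δ or CK1ε, 16 ng, in 50 mM HEPES pH 7.5 with 10 mM MgCl2, 1 mM EGTA and Brij-35. Substrate 0.1% casein with 4 µM ATP; compound diluted to 10 µM before addition, DMSO ≤1%. Incubated 60 min at 30 °C, then Kinase-Glo luminescence read. Inhibition relative to no-inhibitor activity; mean of two experiments.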

[4] = Permeability in pH 7.4 PBS incubated for 2.5 hrs by PAMPA-BBB assay; format: ADME; conditions: read-out: permeability
Method in brief: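 PAMPA-BBB: donor filter coated with porcine brain lipid in dodecane (20 mg/mL). Compounds in PBS pH 7.4/EtOH 70:30, acceptor filled with the same. Sandwich incubated 2.5 h at 25 °C, then donor and acceptor concentrations measured by UV at 3–5 wavelengths, 3 wells, two runs. Ten reference drugs included for validation.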

[5] = biological target: Microtubule-associated protein tau (Homo sapiens) (UniProt P10636); assay: Inhibition of heparin-induced full-length 2N4R tau self aggregation (unknown origin) assessed as induction of delay in aggregation at 10 uM by ThT fluorescence assay based RT-QuIC analysis
Chain of Microtubule-associated protein tau (Homo sapiens) (P10636 whole entry): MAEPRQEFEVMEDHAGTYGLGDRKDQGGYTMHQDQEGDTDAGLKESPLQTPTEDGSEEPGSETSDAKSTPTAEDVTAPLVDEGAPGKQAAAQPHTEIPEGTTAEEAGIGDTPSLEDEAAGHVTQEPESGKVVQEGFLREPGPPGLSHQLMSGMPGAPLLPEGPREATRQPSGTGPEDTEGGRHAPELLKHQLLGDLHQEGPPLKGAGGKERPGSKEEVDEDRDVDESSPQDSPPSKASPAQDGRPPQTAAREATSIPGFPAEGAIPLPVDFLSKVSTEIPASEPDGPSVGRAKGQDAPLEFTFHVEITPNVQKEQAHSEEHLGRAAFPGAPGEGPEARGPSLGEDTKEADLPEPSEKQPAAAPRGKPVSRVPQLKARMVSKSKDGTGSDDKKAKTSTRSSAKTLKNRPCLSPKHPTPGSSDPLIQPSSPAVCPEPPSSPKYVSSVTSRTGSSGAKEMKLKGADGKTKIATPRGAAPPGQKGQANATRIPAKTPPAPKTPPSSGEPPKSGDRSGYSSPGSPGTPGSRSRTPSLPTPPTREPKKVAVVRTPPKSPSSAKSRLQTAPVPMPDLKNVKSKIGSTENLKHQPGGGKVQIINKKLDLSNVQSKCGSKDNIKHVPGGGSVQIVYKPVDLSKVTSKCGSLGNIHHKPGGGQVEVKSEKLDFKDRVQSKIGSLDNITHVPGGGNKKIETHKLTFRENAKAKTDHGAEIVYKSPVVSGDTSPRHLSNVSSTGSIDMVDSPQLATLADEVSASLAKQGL
Method in brief: (§2)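 Full-length 2N4R tau 20 µM with heparin 0.02 mg/mL, 0.5 mM DTT and 10 µM ThT in PBS, ±10 µM compound; 1% DMSO control. Cycled 1 min shaking at 600 rpm and 1 min rest at 42 °C. ThT read every 2 min (ex 450, em 480 nm).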

[6] = Inhibition of tau K18 fragment peptide aggregation assessed as induction of delay in […] self aggregation at 1 to 10 uM measured every 15 mins by ThT fluorescence assay based RT-QuIC analysis
Method in brief: (§3)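 Tau K18 21 µM with heparin 0.015 mg/mL, 0.1 mM DTT and 10 µM ThT in PBS, with compound at 1, 5 or 10 µM or 1% DMSO; triplicate. Cycled 1 min shaking at 300 rpm and 14 min rest at 37 °C. ThT read every 15 min (ex 450, em 480 nm). Inhibition from mean plateau fluorescence.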

[7] = biological target: T1, Glycogen synthase kinase-3 beta; assay: Inhibition of GSK3beta (unknown origin) using GS-2 peptide substrate incubated for 30 mins by kinase-Glo luminescent assay
Method in brief: (§4)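 Human recombinant GSK-3β, 20 ng, in 50 mM HEPES pH 7.5 with 1 mM EDTA, 1 mM EGTA and Mg acetate. Incubated 30 min at 30 °C, then Kinase-Glo luminescence read after 10 min. Activity scaled between no-inhibitor and full-inhibition reference controls.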
Target sequence in this assay (P49841 whole entry): as the sequence (P49841 whole entry, looked up) above

[8] = biological target: Microtubule-associated protein tau (Homo sapiens) (UniProt P10636); assay: Inhibition of heparin-induced full-length 2N4R tau self aggregation (unknown origin) assessed as reduction in formed aggregates level at 10 uM by ThT fluorescence assay based RT-QuIC analysis; method in brief: as §2
[9] = biological target: T1, Glycogen synthase kinase-3 beta; assay: Competitive inhibition of GSK3beta (unknown origin) at 10 uM using fixed level of GS-2 peptide substrate and varying ATP levels incubated for 30 mins by kinase-Glo luminescent assay
Method in brief: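 Human recombinant GSK-3β, 20 ng per reaction, in HEPES pH 7.5 buffer with EDTA, EGTA and Mg acetate. GS-2 prephosphorylated peptide held at 25 µM; ATP varied from 1 to 50 µM along with inhibitor level. 30 min at 30 °C, then Kinase-Glo luminescence read after 10 min. Lineweaver–Burk double-reciprocal analysis; means of two experiments, each run in triplicate.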
Target sequence in this assay (P49841 whole entry, looked up): as above

[10] = biological target: T1, Glycogen synthase kinase-3 beta; assay: Reversible inhibition of GSK3beta (unknown origin) pre-incubated for 30 mins followed by 100 fold dilution into buffer containing ULight-GS (Ser641/pSer657) peptide substrate and cofactors by TR-FRET assay based jump-dilution assay
Target sequence in this assay (P49841 whole entry, looked up): as above

[11] = biological target: T1, Glycogen synthase kinase-3 beta; assay: Inhibition of GSK3beta (unknown origin) at 10 uM using GS-2 peptide substrate incubated for 30 mins by kinase-Glo luminescent assay
Method in brief: as §4, with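 “acetate. Substrate prephosphorylated GS-2 peptide 25 µM with 1 µM ATP; DMSO ≤1%.” for “acetate.”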
Target sequence in this assay (P49841 whole entry, looked up): as above

[12] = Hepatotoxicity in human HepG2 cells assessed as reduction in cell viability at 5 to 50 uM incubated for 24 hrs by MTT assay; format: toxicity, cell-based; conditions: hepg2, 24 h
Method in brief: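 HepG2 cells grown in DMEM with 10% FBS at 37 °C, 5% CO2, seeded at 0.5 × 10^5 cells/well and left 24 h. Exposed in serum-free DMEM for 24 h (concentrations listed as 0, 10, 25, 50 µM; elsewhere 0, 5, 25, 50 µM). MTT 0.1 mg/mL for 10 min at 37 °C in the dark. Formazan dissolved in Tris/Triton X-100, A570. Mean ± SE of ≥3 experiments in triplicate; reported as % of control.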

[13] = tested on: Cerebellar granule neurone; assay: Neurotoxicity in rat primary cerebellar granule neurons assessed as reduction in cell viability at 50 uM incubated for 24 hrs by MTT assay; format: toxicity
Method in brief: (§5)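 Cerebellar granule neurons from 7-day-old rat pups, plated on poly-L-lysine at 3 × 10^5 cells/well in BME with FBS and 25 mM KCl. Cytosine arabinoside 10 µM added at 16 h. At 7 days in vitro, switched to serum-free BME with 25 mM KCl and treated 24 h at 0, 5, 25 or 50 µM. MTT 0.1 mg/mL for 20 min at 37 °C, A570. Mean ± SE of ≥3 experiments in triplicate, as % of control.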

[14] = biological target: Casein kinase I isoform delta (Homo sapiens) (UniProt P48730); assay: Inhibition of human recombinant CK1delta at 10 uM incubated for 60 mins by Kinase-Glo assay; method in brief: as §1
Chain of Casein kinase I isoform delta (Homo sapiens) (P48730 whole entry, looked up, the tested form may be a part, canonical isoform): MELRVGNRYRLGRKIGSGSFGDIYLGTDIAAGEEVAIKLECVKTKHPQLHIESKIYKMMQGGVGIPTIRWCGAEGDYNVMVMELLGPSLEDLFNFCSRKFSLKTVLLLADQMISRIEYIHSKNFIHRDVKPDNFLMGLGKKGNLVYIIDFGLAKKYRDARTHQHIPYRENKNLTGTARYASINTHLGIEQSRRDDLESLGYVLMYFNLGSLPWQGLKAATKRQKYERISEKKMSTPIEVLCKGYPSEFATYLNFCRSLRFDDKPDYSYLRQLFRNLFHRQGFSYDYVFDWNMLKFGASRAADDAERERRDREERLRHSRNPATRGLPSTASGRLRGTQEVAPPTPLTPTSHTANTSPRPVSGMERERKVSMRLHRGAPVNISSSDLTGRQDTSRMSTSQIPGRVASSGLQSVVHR

[15] = Inhibition of tau K18 fragment peptide aggregation assessed as reduction in […] self aggregation at 1 to 10 uM measured every 15 mins by ThT fluorescence assay based RT-QuIC analysis; method in brief: as §3
[16] = Inhibition of AcPHF6 peptide aggregation in pH 7.4 phosphate buffer at 20 uM by CD Spectroscopy
[17] = Inhibition of AcPHF6 peptide aggregation in pH 7.4 phosphate buffer at 10 uM by atomic force microscopy
Method in brief: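 AcPHF6 500 µM in water diluted to 50 µM in 50 mM phosphate pH 7.4, ±10 µM compound, no ThT. Incubated 80 min at 25 °C with 10 s shaking at 400 rpm each minute. Ultrafiltered (30 kDa cut-off), buffer exchanged to water, and the retained high-MW fraction adsorbed on mica. Imaged by PeakForce tapping-mode AFM.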

[18] = biological target: T1, Glycogen synthase kinase-3 beta; assay: Inhibition of GSK3beta (unknown origin) at 10 uM
Method in brief: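 Human recombinant GSK-3β (20 ng) with 25 µM GS-2 prephosphorylated peptide and 1 µM ATP in 50 mM HEPES pH 7.5, 1 mM EDTA, 1 mM EGTA, Mg acetate. DMSO at most 1%. 30 min at 30 °C; reaction stopped with Kinase-Glo, luminescence read after 10 min. Activity scaled between no inhibitor and full inhibition by a reference inhibitor.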
Target sequence in this assay (P49841 whole entry, looked up): as the sequence (P49841 whole entry, looked up) above

[19] = biological target: CDC7/DBF4 (Cell division cycle 7-related protein kinase/Activator of S phase kinase) (Homo sapiens) (UniProt Q9UBU7+O00311); assay: Inhibition of CDC7/Dbf4 (unknown origin) at 10 uM incubated for 60 mins by Kinase-Glo assay; format: protein-complex assay; conditions: in the assay text read “ADP-Glo assay” for “Kinase-Glo assay”
Chain of CDC7/DBF4 (Cell division cycle 7-related protein kinase/Activator of S phase kinase) (Homo sapiens) (O00311 whole entry, looked up): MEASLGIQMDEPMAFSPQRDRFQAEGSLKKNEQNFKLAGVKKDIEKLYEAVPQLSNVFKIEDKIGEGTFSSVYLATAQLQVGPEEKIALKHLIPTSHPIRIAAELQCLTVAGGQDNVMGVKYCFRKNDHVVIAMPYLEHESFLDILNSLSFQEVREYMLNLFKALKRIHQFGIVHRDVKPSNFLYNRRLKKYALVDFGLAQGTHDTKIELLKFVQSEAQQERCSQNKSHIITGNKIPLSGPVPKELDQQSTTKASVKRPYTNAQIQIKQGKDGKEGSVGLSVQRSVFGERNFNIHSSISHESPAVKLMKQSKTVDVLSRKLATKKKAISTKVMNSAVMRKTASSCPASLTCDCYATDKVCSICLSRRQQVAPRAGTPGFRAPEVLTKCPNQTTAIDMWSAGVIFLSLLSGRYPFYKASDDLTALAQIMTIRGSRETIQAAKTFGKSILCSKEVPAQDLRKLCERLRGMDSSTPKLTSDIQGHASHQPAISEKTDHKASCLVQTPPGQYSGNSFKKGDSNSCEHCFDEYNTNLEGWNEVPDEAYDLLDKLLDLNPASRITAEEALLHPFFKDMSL
Chain of CDC7/DBF4 (Cell division cycle 7-related protein kinase/Activator of S phase kinase) (Homo sapiens) (Q9UBU7 whole entry, looked up): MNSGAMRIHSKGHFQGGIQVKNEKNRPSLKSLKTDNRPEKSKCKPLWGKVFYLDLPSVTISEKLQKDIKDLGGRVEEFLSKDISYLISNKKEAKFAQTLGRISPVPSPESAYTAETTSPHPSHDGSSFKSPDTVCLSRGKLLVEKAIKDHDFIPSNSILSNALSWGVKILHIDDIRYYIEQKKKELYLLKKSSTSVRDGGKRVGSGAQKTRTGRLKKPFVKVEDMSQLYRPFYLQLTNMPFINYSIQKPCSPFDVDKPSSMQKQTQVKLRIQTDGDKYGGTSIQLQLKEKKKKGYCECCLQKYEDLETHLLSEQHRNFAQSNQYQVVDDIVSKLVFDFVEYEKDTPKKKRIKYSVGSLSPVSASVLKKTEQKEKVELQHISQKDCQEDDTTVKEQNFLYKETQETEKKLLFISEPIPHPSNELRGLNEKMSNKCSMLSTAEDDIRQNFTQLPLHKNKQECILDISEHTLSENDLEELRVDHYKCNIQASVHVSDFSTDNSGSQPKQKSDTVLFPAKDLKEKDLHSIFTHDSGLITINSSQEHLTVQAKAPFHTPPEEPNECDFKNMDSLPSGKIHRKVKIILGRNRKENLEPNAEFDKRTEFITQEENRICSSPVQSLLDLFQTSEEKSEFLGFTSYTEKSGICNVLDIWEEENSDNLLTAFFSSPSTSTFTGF
Method in brief: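 CDC7/DBF4 enzyme, 25 ng/well, with 10 µM ATP (final) and PDKtide substrate. Incubated 60 min at room temperature. ADP-Glo reagent added for 40 min, then detection reagent for 30 min, and luminescence read. Inhibition calculated relative to the no-inhibitor maximum.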

[20] = tested on: Cerebellar granule neurone; assay: Neurotoxicity in rat primary cerebellar granule neurons assessed as reduction in cell viability at 5 to 25 uM incubated for 24 hrs by MTT assay; format: toxicity; method in brief: as §5

With `COc1ccc2c(c1)c(/C=C1\SC(=O)NC1=O)cn2C` the inhibition [1] was “Active”, the IC50 [2] was 5.5 µM and the inhibition [3] was “inactive”. For the same compound, the Papp at 2.5 h [4] was > 3.07 ×10⁻⁶ cm/s, the inhibition [5] was “inactive” and the inhibition [6] was “Active”. For the same compound, the IC50 [7] was 890 nM, the inhibition [8] was 30% and the inhibition [9] was “Active”. The inhibition [10] was “Active”, the inhibition [11] was > 50% and the Activity [12] was “Non-Toxic”. The Activity [13] was “Toxic”, the inhibition [14] was “inactive” and the inhibition [15] was 35%. For the same compound, the inhibition [16] was “Active”, the inhibition [17] was “Active” and the inhibition [18] was 100%. The inhibition [19] was “inactive” and the Activity [20] was “Non-Toxic”.
